High-throughput results from PubChem BioAssay.
Compounds with a hit are over-represented: about 6.3% of the library has one in this group of screens.
M1 antag: antagonists of rat M1 muscarinic receptor | B-score at 10 µM | hit rate 3.4% among 64,000 | AID 628, 2007 | CHO-M1 cells, Fluo-4 calcium, ACh EC80 antagonist mode; stronger effect = lower value | Muscarinic acetylcholine receptor M1 (Rattus norvegicus), P08482;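 active = calcium fluorescence response, raw or row-and-column corrected B-score, differing from the plate sample mean either way at a set confidence level, mostly lower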
SF1 activator: activators of human SF-1, primary screen, cell-based, CHO-K1, Gal4-SF-1 LBD, luciferase luminescence. Steroidogenic factor 1 (Homo sapiens), Q13285. CHO-K1 Gal4-SF-1 LBD luciferase reporter; % increase over DMSO SF-1-specific signal. activation, % at 10 µM. hit rate 1.9% among 65,000;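 active = activation above the mean activation of all tested compounds plus 3 SD, cut at about 50% in these data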
Target sequence (Q13285 whole entry, looked up, the tested form may be a part): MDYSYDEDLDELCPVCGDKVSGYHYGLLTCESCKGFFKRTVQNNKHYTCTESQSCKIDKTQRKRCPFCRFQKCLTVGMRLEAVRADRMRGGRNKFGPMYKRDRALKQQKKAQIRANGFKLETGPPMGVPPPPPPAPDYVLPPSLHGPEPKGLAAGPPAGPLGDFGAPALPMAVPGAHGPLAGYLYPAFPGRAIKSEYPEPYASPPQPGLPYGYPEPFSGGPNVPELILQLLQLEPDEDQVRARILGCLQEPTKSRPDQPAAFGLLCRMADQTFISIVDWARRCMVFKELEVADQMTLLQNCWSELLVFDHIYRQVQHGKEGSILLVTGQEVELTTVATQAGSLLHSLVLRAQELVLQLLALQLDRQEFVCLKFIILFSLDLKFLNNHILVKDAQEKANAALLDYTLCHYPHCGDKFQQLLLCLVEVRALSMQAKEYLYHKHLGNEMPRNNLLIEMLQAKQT
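material = CHO-K1 cells with Gal4–hSF-1 LBD chimera plus Gal4-driven luciferase | compound = 10 µM single point, 1% DMSO | incubation = 20 h compound exposure at 37 °C after 1 h cell settling | measured by = SteadyLite luciferase luminescence | evaluation = percent activation relative to DMSO median and mock-transfected background | control set = DMSO negative control and −SF1 background wells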
M1 ag: M1 muscarinic receptor agonists, primary screen, CHO-M1 cells, Fluo-4 calcium, agonist mode; B-score at 10 µM; Fluo-4 calcium fluorescence; stronger effect = higher value; Muscarinic acetylcholine receptor M1; hit rate 3% among 64,000;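 active = fluorescence rise, raw or as B-score row- and column-corrected plate score, outside the 99.7% band of its plate's samples, either direction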
MT1-MMP txn act: MT1-MMP promoter reporter activation – cell-based, luciferase luminescence, primary screen | HT1080 MT1-MMP promoter luciferase reporter, overnight; stronger effect = higher value | activation factor at 10 µM | hit rate 0.16% among 86,000;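 active = activation factor of at least 2 for MT1-MMP transcription at 10 µM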
RORa activator: activators of orphan receptor RORA, primary screen, cell-based, luminescence; Nuclear receptor ROR-alpha (Homo sapiens), P35398; activation, % at 10 µM; CHO-K1 Gal4-RORA LBD luciferase reporter; percent increase over mock-subtracted basal signal; hit rate 1.5% among 65,000;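 active = activation above the mean of all tested compounds plus 3 SD, cut at about 49% in these data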;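 note: 0% = DMSO-treated RORA cells and 100% = added signal equal to DMSO minus mock-transfected cells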
* hit, by the source's call; / = not tested or not shown.

SMILES	M1 antag	SF1 activator	M1 ag	MT1-MMP txn act	RORa activator
O=C(CSc1ccc2nnc(-c3cccnc3)n2n1)N1CCc2ccccc21	0.38	13	-2.9*	1.2	-6
Cc1ccc2cc(CN(CC3CCCO3)S(=O)(=O)c3c(C)ccc4nsnc34)c(=O)[nH]c2c1 (configuration not stated)	-0.17	6	-0.73	1.2	-12
O=C(CC1Nc2ccccc2NC1=O)c1ccccc1 (configuration not stated)	-0.76	31	3.9*	1.2	56*
COc1ccc(-c2cn3ccccc3n2)cc1OC	0.0029	30	-0.14	1.4	49*
COc1cccc(OC)c1C(=O)Nc1cc(C)on1	/	/	/	1	/
Cc1cc(S(=O)(=O)N2CCC(NC(=O)C34CC5CC(CC(C5)C3)C4)CC2)ccc1-n1cnnn1	-1	1	0.037	1.3	-18
N#CCCN1CCN(S(=O)(=O)c2ccc(S(=O)(=O)N3CCCCCC3)cc2)CC1	-0.094	-9	-0.42	1.1	12
CCOCCCn1cnc2c(c1=O)c1nc3ccccc3nc1n2-c1ccc(C)cc1	0.54	-17	0.68	1	7
COc1ccccc1OCC(=O)Nc1cccc(-c2nc3ccccc3o2)c1	-0.087	61*	0.47	1.2	20
CC(=O)Nc1nc2ccc(-c3nc4ccccc4o3)cc2s1	-1	38	-0.27	0.9	69*
Cn1c(CSc2nc3ccccc3s2)nc2ccccc21	-0.12	71*	-0.63	1.7	27
COc1ccc(Cn2c(C3CC3)nc3ccc(NC(=O)C4CC4)cc3c2=O)cc1	0.34	162*	-0.25	1.9	48
CC1(C)Cc2nc3sc4c(SCC(=O)NCc5ccco5)ncnc4c3cc2CO1	-0.76	81*	0.71	0.8	28
CCc1cc2c(=O)c(-c3nc4ccccc4[nH]3)coc2c(CN2CCCC(C)C2)c1O (configuration not stated)	-0.59	3	0.027	1.3	20
O=C(Cc1ccccc1)Nc1ccc(NC(=O)c2ccco2)nc1	-2	59*	-1.4	1.6	17
COc1cc2ccccc2cc1C(=O)Nc1cccnc1	2	50*	0.54	1.9	77*
Cc1cccc(-n2ncc3c(N(CCO)CCO)ncnc32)c1	-0.4	19	-1.8	1.5	68*
COc1ccc(-c2cc(-c3ccc(OC)cc3)[nH]n2)cc1	-1.9	42	-0.28	1.6	65*
CCOC(=O)C1CCN(C(=O)CCNC(=O)c2cc(OC)c(OC)c(OC)c2)CC1	-0.017	-5	-0.023	1.1	-20
CCn1cc(C(=O)NC2CCc3ccccc32)c(=O)c2ccc(C)nc21 (configuration not stated)	0.034	16	-0.92	1.1	-8
CC(C)(C)OC(=O)N1CCCC1C(=O)NC(Cc1ccccc1)C(=O)O (configuration not stated)	-0.085	1	0.31	1.1	-6
CCCCNC(=O)c1nnn(-c2ccccc2)c1N	-0.19	67*	-0.0097	1.4	24
O=C(COc1cc(Cl)ccc1Cl)Nc1nnc(CC(=O)N2CCOCC2)s1	-0.53	-3	-0.051	1.3	-10
Cc1ccccc1NC(=O)CCSc1nnnn1-c1ccccc1	/	/	/	1.1	/
N=C1C(c2nc3ccccc3[nH]2)=C(O)CN1c1ccccc1	0.65	50*	0.67	1.5	44
SMILES	M1 antag	SF1 activator	M1 ag	MT1-MMP txn act	RORa activator
CC(OC1=CC(=O)CCC1)C(=O)c1ccccc1 (configuration not stated)	-0.057	-2	-0.35	/	-3
Cc1cc(N)n2ncc(-c3ccccc3)c2n1	0.17	75*	0.86	1.4	88*
CCOC(=O)N1CCC(NC(=O)c2sc(-n3cccc3)nc2C)CC1	-0.78	-9	0.25	1.1	-14
CCN(CC)C(=O)CSc1nnc(-c2ccccc2)n1N	2.4*	-1	1.2	1.2	-6
COc1ccc(-c2nnn(Cc3ccccc3F)n2)cc1	/	/	/	2.3*	/
N=C1N(/N=C/c2ccccc2)C(=Nc2ccccc2)C(=S)N1c1ccccc1	/	/	/	2*	/
COCc1nc(-c2ccc(-c3ccc(OC)cc3)nc2OC)no1	-0.29	12	-1.7	1.2	49*
C#CCNc1nc(CC)nc2c1nnn2Cc1ccccc1F	-1	9	-0.12	1.1	13
Cc1ccc(Cl)cc1N1CCN(C(=O)CCS(=O)(=O)c2cccc3nonc23)CC1	-0.18	-14	-0.87	1.2	-22
O=C1CC(c2ccco2)CC(O)=C1C=NCCN1CCNCC1 (configuration not stated)	-0.7	-18	-0.93	1	-4
O=C(c1cc2ccccc2oc1=O)N(Cc1ccccc1)Cc1ccc2c(c1)OCO2	/	/	/	2.5*	/
Cc1c(C(=O)N2CCOCC2)[nH]c2c1C(=O)CC(c1ccccc1Cl)C2 (configuration not stated)	0.41	67*	-0.76	0.7	45
CCCCn1c2c(c3ccccc31)CCc1nonc1-2	0.36	9	1.1	/	-12
CCCCOc1ccc(C2(C)CC(=O)NC2=O)cc1 (configuration not stated)	0.017	12	-0.46	1.4	15
Cc1ccnc2ccc(-c3nc4ccccc4o3)cc12	0.13	56*	-0.034	1.9	46
CCSc1nnc(NC(=O)c2cc3c(s2)CCCC3)s1	0.038	52*	-1.2	1.1	46
O=C(Nc1ccc(NC(=O)C23CC4CC(CC(C4)C2)C3)cn1)c1ccco1	-1.7	90*	0.28	1.6	28
O=C(Nc1cc2nn(-c3ccccc3)nc2cc1Cl)c1ccco1	0.45	73*	0.97	1.6	25
Cn1c(=O)c2c(nc(SCCN3CCOCC3)n2Cc2ccc(F)cc2)n(C)c1=O	0.81	-2	0.34	1	10
Fc1ccc(CNc2ncnc3c2cnn3-c2ccccc2)cc1	0.42	42	0.4	1.3	8
COc1ccccc1Nc1nc2ccccc2[nH]1	0.062	66*	-0.33	1.5	6
CCOC(=O)c1cnc(SCc2ccccc2)nc1N	-0.43	67*	-0.17	0.9	51*
CN(C)c1nc(NS(=O)(=O)c2ccc(Cl)cc2)nc(N(C)C)n1	1.3	-12	0.67	1.1	-13
COc1ccc(-c2cc(CCCC(=O)NCc3ccccn3)no2)cc1	0.32	2	-1.6	1.1	-16
Cc1ccc(-c2nnn(CC(=O)N(Cc3ccccc3)C(C(=O)NC3CCCC3)c3ccncc3)n2)o1 (configuration not stated)	0.12	4	-0.43	1	5
SMILES	M1 antag	SF1 activator	M1 ag	MT1-MMP txn act	RORa activator
O=C(O)c1cc2ccccc2n1-c1ccccc1	0.21	-3	0.41	1.1	10
COCc1cc(=O)n2[nH]c(-c3cccc(Br)c3)cc2n1	0.37	48	-0.25	1.4	53*
COc1ccc(-c2ccc(-c3nnn(CC(C)=O)n3)cc2)cc1	-0.38	90*	0.26	1.4	38
O=C(NCCCO)NC12CC3CC(CC(C3)C1)C2	/	/	/	1.2	/
O=C(NCc1ccccn1)Nc1cccc(Cl)c1	-0.13	63*	0.71	1.6	38
CNC(=O)[C@H](C)[C@H]1C[C@]1(C)[C@H](NC(=O)OCc1ccccc1)c1ccccc1	/	/	/	1.3	/
N#CCc1ccc(NC(=O)Nc2cccc(Cl)c2)cc1	-1.4	79*	-0.76	1.3	7
CCCc1cc(=O)n2[nH]c(-c3ccccc3)cc2n1	-0.57	68*	0.048	1.3	52*
